# Bioassay records (PubChem)
# Sampled rows, rich in hits. Any-hit rate of the full collection: about 2.1%.
# Cneo AK release = causes C. neoformans cell lysis; lysis activity, % at 15 µM; AID 651654; 0.2% of 360,000 active; adenylate kinase release luminescence, 4 h; normalised: neutral wells 0, clomiphene wells 100;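 active means mean lysis activity across replicates of at least 80%, whatever share of replicates individually reach that level; inactive means mean lysis activity below 80%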
#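 Test system: log-phase Cryptococcus neoformans yeast cells. Input: 5 × 10^6 yeast cells/mL. Medium: fresh YPD growth medium. Doses: single dose. Incubation: static 4 h at 37 °C with compound, 1 h detection. Measured by: luminescent adenylate kinase detection reagent. Read-out: signal increase indicating cell lysis. Benchmarks: Clomiphene.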
# C2C12 statin = suppression of simvastatin myotoxicity; C2C12 myotubes + simvastatin, ATP luminescence, 48 h; scaled: DMSO 0, geranylgeraniol control 100; rescue of ATP level, % at 7.49 µM; 0.78% of 330,000 active; AID 602340;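 active means mean ATP rescue above about 67%, or every replicate alone reaching that limit, limit read from the data, passing the limit was not always enough; inconclusive means no clear call, values can overlap the other calls; inactive means mean under the limit and some replicate under it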;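 further: myotubes were challenged with 10 µM simvastatin during compound exposure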
# Xi reactivation = activators of X-chromosome reactivation in mouse fibroblasts; XiGFP mouse fibroblasts, % GFP-positive cells imaging, 3 d; cells co-treated with 5-aza-dC sensitizer; scaled so ellipticine positive control = 100%; activation, % at 7.58 µM; 0.055% of 360,000 active;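 active means mean normalized replicate activation at least 10% and every replicate at or above 10%; inconclusive means only one of the two criteria met; inactive means mean below 10% and not all replicates reach 10%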;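 further: 0% = median of on-plate neutral control wells and 100% = ellipticine 6 µM median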
#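 Material: SV40-immortalized XiGFP fibroblast cells, line 68-5-11 | Buffer or medium: DMEM containing 5-aza-dC | Dosing: One concentration, pinned | Times: 3 d treatment, 15 min room-temperature fixation | Controls: Ellipticine 6 µM positive control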
# DENV2 CPE = inhibitors of DENV2 cytopathic effect; DENV2-infected cells, cytopathic effect rescue, plate reader; CPE inhibition, % at 9.99 µM; 1.7% of 350,000 active; AID 651640; in the data active means CPE inhibition above about 20%, passing the limit was not always enough; inconclusive means no clear call, values can overlap the other calls; tested in BHK-21 cells;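 further: 0% = median of neutral control wells and 100% = median of positive control wells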
# The depositor's hits bear a star; ? = inconclusive; . = no result shown.
SMILES,Cneo AK release,C2C12 statin,Xi reactivation,DENV2 CPE
O=C(Nc1ccc2c(c1)[C@@H]1C[C@@H](CC(=O)N3CCOCC3)O[C@@H](CO)[C@@H]1O2)NC1CCCCC1,-4,-4,0,23*
Cc1noc(C)c1S(=O)(=O)N(C)C[C@@H]1OCCCC[C@@H](C)Oc2ccc(NC(=O)NC(C)C)cc2C(=O)N([C@H](C)CO)C[C@@H]1C,-6,.,0,-10
Cc1ccc(S(=O)(=O)Nc2ccc3c(c2)CC(=O)N([C@H](C)CO)C[C@H](C)[C@@H](CN(C)Cc2ccc(C(F)(F)F)cc2)O3)cc1,.,115*,0,.
Cc1ccc(S(=O)(=O)N2[C@@H]3CNC[C@H]2C3c2ccc(-c3ccc(C#N)cc3)cc2)cc1 (stereo not given in full),.,.,0,29*
Cc1ccccc1S(=O)(=O)NCC[C@@H]1CC[C@@H](NC(=O)C2CCCC2)[C@@H](CO)O1,-4,-7,0,8
O=C(CN(c1ccc(F)cc1)S(=O)(=O)c1ccccc1)NCCSC1CCCCC1,0,-1,0,-5
Cc1noc(C)c1S(=O)(=O)N(C)C[C@@H]1OCCCC[C@@H](C)Oc2ccc(NC(=O)Nc3ccc4c(c3)OCO4)cc2C(=O)N([C@H](C)CO)C[C@@H]1C,-5,.,0,-7
Cc1c(NC(=O)C(C)OC(=O)c2cc(Cl)ccc2O)c(=O)n(-c2ccccc2)n1C (stereo not given),1,.,0,31*
CN(C)C(=O)c1cc(C(=O)c2ccc(Cl)cc2Cl)c[nH]1,0,6,0,-6
O=C(C[C@@H]1C[C@@H]2c3cc(NC(=O)Nc4ccc(F)cc4)ccc3O[C@@H]2[C@@H](CO)O1)NCC1CC1,87*,-2,0,-3
C[C@@H]1CN([C@H](C)CO)C(=O)c2cc(NC(=O)Nc3ccc(F)cc3)ccc2O[C@@H](C)CCCCO[C@@H]1CN(C)S(=O)(=O)c1ccc(Cl)cc1,-5,.,0,-9
COc1ccccc1C#Cc1ccc2c(c1)[C@@H]1[C@@H](CCN1S(=O)(=O)c1ccc(F)cc1)[C@@H](CO)N2,.,.,0,29*
CCCCCCCCC(=O)O,-1,-3,.,.
Cc1noc(C)c1NC(=O)N(C)C[C@H]1Oc2ccc(NC(=O)NC3CCCCC3)cc2CC(=O)N([C@@H](C)CO)C[C@@H]1C,-2,-11,3,-3
CO[C@H]1CN(C)C(=O)c2ccc(NS(=O)(=O)c3cccc(F)c3)cc2OC[C@@H](C)N(Cc2cc(F)ccc2F)C[C@H]1C,-1,31,0,49*
CCn1nc(C(=O)OCC(=O)N(CCC#N)c2ccccc2)c2ccccc2c1=O,-1,6,0,75*
CCOC(=O)c1c(-c2cccc([N+](=O)[O-])c2)csc1N,0,-7,0,4
O=C1C(Cl)=C(N2CCN(c3ccccc3[N+](=O)[O-])CC2)C(=O)c2ccccc21,4,.,35*,-10
CCCNC(=O)C[C@H]1CC[C@@H]2[C@H](COc3ccc(NC(=O)c4cc(C)on4)cc3C(=O)N2C)O1,1,-10,0,?
COc1ccc(C)cc1NC(=O)C(OC(=O)c1cnc(C)cn1)c1ccccc1 (stereo not given),.,.,0,3
COc1cc2c(cc1OC)C(c1cccs1)CC(=O)N2 (stereo not given),-1,12,.,.
COC(=O)c1[nH]c2cc(C)ccc2c1NC(=O)CN1CCN(c2ccccc2OC)CC1,1,86*,.,.
COc1ccccc1-c1cn(CC[C@@H]2CC[C@H](NC(=O)Cc3ccccn3)[C@H](CO)O2)nn1,5,-4,0,40*
COc1ccc(Br)cc1/C=N/NC(=O)C(c1ccncc1)N1CCOCC1 (stereo not given),1,9,0,98*
O=S(=O)(c1ccccc1)N1CC2(C1)[C@H](c1ccccc1)[C@H](CO)N2CC1CCOCC1,.,.,0,-8
COCCCN1C(=O)C(CC(=O)NC(c2ccccc2)c2ccccc2)CC(C(=O)N(C(C)C)C(C)C)=C1C (stereo not given),-32,-9,0,57*
COc1ccc2c3c([nH]c2c1)[C@@H](CO)N(Cc1ccc(Cl)cc1)CC31CN(Cc2ccccc2)C1,.,.,0,.
